Experimental data: paper PMC7386824 (Journal of medicinal chemistry, 2020)
“Also recorded” adds a separate entry of the source.

Experiments:
HCMV Towne [1] = test: HCMV entry, indirect immunofluorescence assay for pp65; format: cell-based, human cytomegalovirus; conditions: 24 h pretreatment; MLS8969 3 μM, heparin 30 μM, GCV 5 μM; IFA 2 hpi
HCMV Towne [2] = test: drug combination with letermovir, plaque reduction assay, Bliss model; format: cell-based, human cytomegalovirus; conditions: Human betaherpesvirus 5, read-out: EC50 (Compound 1, letermovir alone)
EBV = test: inhibition of lytic EBV replication in AKATA cells, real-time PCR; format: cell-based, Epstein Barr virus
HCMV Towne [3] = test: viral DNA replication and DNA load in supernatants, US17 real-time PCR; format: cell-based, human cytomegalovirus; conditions: HCMV Towne MOI 0.1; NFU1827 5 μM, MLS8554 2 μM, MLS8091 1.5 μM, NCGC2955 3 μM; GCV 5 μM
HCMV Towne [4] = test: Western blot of viral protein expression in HCMV-infected HFFs; format: cell-based, human cytomegalovirus
MCMV Smith strain = test: plaque reduction assay, MCMV in MEFs; format: cell-based, mouse CMV
HSV1 = test: plaque reduction assay, HSV1 clinical isolate in Vero cells; format: cell-based, herpes simplex 1
HSV2 = test: plaque reduction assay, HSV2 clinical isolate in Vero cells; format: cell-based, herpes simplex 2
HCMV Towne [5] = test: add-on and removal assays, luciferase activity at 72 hpi; format: cell-based, human cytomegalovirus; conditions: for timing of activity in the add-on assay / timing of activity in the removal assay: compared with GCV; for HCMV suppression when compound removed at 6 h (removal assay) / activity when added at or after 24 hpi (add-on assay): HCMV Towne MOI 1, luciferase 72 hpi; for time of anti-HCMV activity: add-on and removal assays
[6] = tested on: HCMV Towne (pp28-luciferase); test: pp28-luciferase recombinant HCMV Towne, luciferase activity at 72 hpi in HFFs; format: cell-based, human cytomegalovirus
MEFs = test: toxicity to MEFs; format: cell-based, mouse
In short: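 Uninfected mouse embryonic fibroblasts were exposed to test compound for 72 h or 8–10 days, the same time points as the antiviral assays. MTT (5 mg/mL stock in PBS) was then added, the plates were shaken at 150 rpm for 5 min and incubated at 37 °C for 2–3 h. Formazan formed by living cells was read as absorbance at 560 nm.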

Compound	inhibition of HCMV entry (pp65 nuclear staining) (HCMV Towne [1])	viral DNA replication in cells (HCMV Towne [3])	viral DNA yield in supernatants (HCMV Towne [3])	viral protein expression (Western blot) (HCMV Towne [4]; MOI 1, 72 hpi)	activity against MCMV (in words) (MCMV Smith strain)	activity against HSV1 (in words) (HSV1)	activity against HSV2 (in words) (HSV2)	also measured
Nc1nc2c(ncn2COC(CO)CO)c(=O)[nH]1 [GCV, Ganciclovir]	did not affect pp65 nuclear staining							
COc1cccc(N2CCN(C3=Nc4c(F)cccc4[C@H](CC(=O)O)N3c3cc(C(F)(F)F)ccc3OC)CC2)c1 [Letermovir]								EC50 (HCMV Towne [2]): 1.1 ± 0.1 nM
Nc1c(S(=O)(=O)c2cccs2)c2nc3ccccc3nc2n1Cc1ccccc1 [MLS8091]		higher than that achieved with GCV	not significantly different from GCV	Inhibition of all viral proteins	did not inhibit	did not inhibit	did not inhibit	activity against EBV (in words) (EBV): did not inhibit; also recorded: not active; timing of activity in the add-on assay (HCMV Towne [5]): overlapped with that of GCV; timing of activity in the removal assay (HCMV Towne [5]): showed earlier effects
CCc1ccc(NC(=O)[C@H](Cc2c[nH]c3ccccc23)NC(=O)[C@@H]2Cc3ccccc3CN2)cc1 [MLS8554]		significantly reduced	significantly reduced	reduced IE2, UL44, UL84 and pp65 protein levels		active	active	HCMV suppression when compound removed at 6 h (removal assay) (HCMV Towne [5]): near complete; activity when added at or after 24 hpi (add-on assay) (HCMV Towne [5]): activity was significantly reduced; time of anti-HCMV activity (HCMV Towne [5]): 0–24 hpi
COc1ccc(Cl)cc1C(=O)Nc1ccc(NC(=O)c2ccco2)cc1 [MLS8969]	inhibited HCMV entry only at MOI of 0.1			no inhibition of viral protein expression	did not inhibit	did not inhibit	did not inhibit	activity against EBV (in words) (EBV): did not inhibit; reduction of luciferase activity ([6]; compound added after infection, MOI of 1 PFU/cell, 72 hpi): minimal reduction in luciferase activity; inhibition of luciferase activity ([6]; compound added before infection, range of MOIs): MOI-dependent inhibition of luciferase activity; viral protein expression (Western blot) (HCMV Towne [4]; pretreatment followed by infection at low MOI (0.01), 72 hpi): decreased IE1/2, pp65, UL84 and UL44 protein levels
CC(C)NC(=O)C1CCN(C(=O)c2cc3sccc3n2Cc2ccc(Cl)cc2)CC1 [NCGC2955, 1-(4-(4-chIorobenzyl)-4H-thieno[3,2-b]pyrrole-5-carbonyl)-N-isopropyIpiperidine-4-carboxamide]		modest	modest	strong reduction in viral protein expression including IE1 and IE2				concentration at which toxicity to MEFs was observed (MEFs): ≥ 10 µM; dose response in pp28-luciferase assay [6]: did not show a full dose response; timing of activity in the add-on assay (HCMV Towne [5]): overlapped with that of GCV; timing of activity in the removal assay (HCMV Towne [5]): longer activity than GCV
CCN1CCN(CCCNC(=O)c2ccc3c(c2)sc2nc(-c4ccc(OC)cc4)cn23)CC1 [NFU1827, N-[3-(4-ethylpiperazin-1-yl)propyl]-4-(4-methoxyphenyl)-7-thia-2,5-diazatricyclo [6.4.0.02,6] dodeca-1(8),3,5,9,11-pentaene-10-carboxamide]		significantly reduced	significantly reduced	reduced the level of both IE1 and IE2	no activity	no activity	no activity	HCMV suppression when compound removed at 6 h (removal assay) (HCMV Towne [5]): significant HCMV suppression; activity when added at or after 24 hpi (add-on assay) (HCMV Towne [5]): lost its ability to inhibit HCMV; time of anti-HCMV activity (HCMV Towne [5]): 0–24 hpi
Heparin	inhibited HCMV entry							
